Experimental data gathered from unrelated publications.
Each line is one published result; the experiments were not run side by side.
Target: Mitogen-activated protein kinase kinase kinase 9 (MAP3K9, Homo sapiens, UniProt P80192)

Structure (SMILES)	assay	conditions	remaining binding [%]
C=CC(=O)N1CCC(C(=O)NCC(=O)N2CCN(c3nc(-c4cnc(N)nc4C(F)F)nc(N4CCOCC4)n3)CC2)CC1	binding, competition with immobilised ligand	1 µM	96
CNC(=O)[C@@H]1CC[C@@H](n2c(-c3ccc4cnccc4c3)nc3ccc(C(=O)NCc4cccc(C(N)=O)c4)cc32)C1	binding, competition with immobilised ligand	1 µM	100
CN(C)c1ncc(F)c(-c2cnn3ncccc23)n1	binding	1 µM	100
CN(C)C(=O)Cn1cc(-c2nc([C@@](C)(c3ccc(-c4cnc(N)nc4)cc3)C3CC3)no2)cn1	cell-free assay, competition with immobilised ligand	1 µM	100
CC(C)(C)c1ccc(-c2nc(CBr)nn2-c2cccc(O)c2)cc1	cell-free assay, competition with immobilised ligand	10 µM	91
Cc1cc(C)c(-n2ccn3nc(-c4cccnc4)cc23)cc1NC(=O)c1cc(C#N)cc(S(F)(F)(F)(F)F)c1	cell-free assay, competition with immobilised ligand	0.1 µM	79.5
COc1ccnn2ncc(-c3ccnc(N(C)C)n3)c12	binding	1 µM	91
CCN1CCN(Cc2ccc(C(=O)Nc3ccc(C)c(Oc4ccc5c(c4)CC(=O)N5)c3)cc2C(F)(F)F)CC1	binding, competition with immobilised ligand	1 µM	100
COc1cc(-c2cn(C3CCc4c(F)cccc4N(CC(F)(F)F)C3=O)nn2)ccc1-n1cnc(C)c1 (stereo not shown)	cell-free assay, competition with immobilised ligand	1 µM	100
C[C@@H]1CCN(c2nccc(-c3cnn4ncccc34)n2)C1	binding	1 µM	100
Cc1cnc(Nc2ccc(C(=O)N3CCC(N4CCCC4)CC3)cc2)nc1-c1cc2ccccc2s1	binding, competition with immobilised ligand	1 µM	3.3
C[C@@H](c1cccc(C#N)c1)n1cc(Cl)cc(C(N)=O)c1=N	cell-free assay, competition with immobilised ligand	1 µM	100
CN(c1nccc(-c2cnn3ncccc23)n1)C1CC1	binding	1 µM	85
c1cncc(-c2cccc(Nc3nccc(NC4CCCCC4)n3)c2)c1	binding, competition with immobilised ligand	10 µM	19
O=C(NCCCN1CCOCC1)c1ccc(Nc2nccc(-c3cc4ccccc4s3)n2)cc1	binding, competition with immobilised ligand	1 µM	14
CC(=O)C1=C(C)N(c2cccc(C(F)(F)F)c2)C(=O)N[C@@H]1c1ccc(C#N)nc1	cell-free assay, competition with immobilised ligand	1 µM	94
C[C@@H]1CN(c2ccc3ncc(-c4ccc5[nH]nc(C6CC6)c5c4)n3n2)C[C@H](C)O1	binding, competition with immobilised ligand	0.5 µM	100
C[C@H](NC(=O)c1cnc2n1[C@](C)(Cc1ccc(C#N)cc1)C(=O)N2c1cc(Cl)c(F)c(Cl)c1)C(=O)NC1(c2ccccn2)CC1	cell-free assay, competition with immobilised ligand	1 µM	100
O=C(NCC1CCOCC1)c1n[nH]cc1NC(=O)c1c(F)cccc1F	binding, competition with immobilised ligand	1 µM	100
N[C@H]1CCN(c2nccc(-c3cnn4ncccc34)n2)C1	binding	1 µM	87
O=C(c1ccc(Nc2ncc(Cl)c(-c3cc4ccccc4s3)n2)cc1)N1CCC(N2CCCC2)CC1	binding, competition with immobilised ligand	1 µM	4.3
Cc1cnn2ncc(-c3ccnc(N(C)C)n3)c2c1	binding	1 µM	100
N#Cc1ccc(Nc2ccc3[nH]c(=O)[nH]c3c2)c(Cl)c1	cell-free assay, competition with immobilised ligand	1 µM	100
CC1CCCN1c1nccc(-c2cnn3ncccc23)n1 (stereo not shown)	binding	1 µM	100
N#Cc1ccccc1CSc1nnc2c(n1)[nH]c1ccccc12	binding, competition with immobilised ligand	10 µM	98
